For 25 molecules, inhibition results are on record in PubChem BioAssay AID602301 (The Scripps Research Institute Molecular Screening Center, 2012).

The source made the active and inactive calls.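 The calls were made as follows: active = inhibition of at least 50%; inactive = inhibition below 50%.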

One may read the inhibition as the drop in the measured response relative to a control, in per cent.

The experiment deals with Abhydrolase domain-containing protein 11 (ABHD11), Mus musculus. Kind of experiment: mouse ABHD11 activity inhibitors in proteome – biochemical, competitive gel ABPP, set 1, selectivity assay for DAGLb inhibitor project, late-stage follow-up (AID 602301). The settings on record: Recombinant ABHD11 in HEK293T proteome, gel ABPP FP-Rh; at 10 µM; hits give high values. The gist of the method: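 Assay system: recombinant mouse ABHD11 spiked into HEK293T membrane proteome overexpressing mouse DAGLb; quantity: ABHD11 at 0.050 µM, membrane proteome at 0.3 mg/mL; times: compound pre-incubation 30 min, then probe labelling 30 min, both 37 °C; signal: in-gel fluorescence scan after SDS-PAGE, band integrated optical density; benchmarks: DMSO only (high), gel background (low)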
For `O=C(N1CCCCC1Cc1ccccc1)n1cc(-c2ccc(Br)cc2)nn1` (stereo not given), the inhibition is 90%.
On to `O=C(N1CCCCC1Cc1ccccc1)n1ncc(C(O)(c2ccccc2)c2ccccc2)n1` (stereo not given), for which the inhibition is 95%.
The same measure for `O=C(N1CCCCC1Cc1ccccc1)n1cc(-c2ccccc2-c2ccccc2)nn1` (stereo not given): 95%.
The same measure for `O=C(N1CCCCC1Cc1ccccc1)n1cc(-c2ccc(-c3ccccc3CO)cc2)nn1` (stereo not given): 20% (inactive).
For `O=C(N1CCCCC1Cc1ccccc1)n1cc(-c2ccc(-c3cccc(C(F)(F)F)c3)cc2)nn1` (stereo not given), the inhibition is 10% (inactive).
`O=C(N1CCCCC1Cc1ccccc1)n1cc(-c2ccc(-c3ccoc3)cc2)nn1` (stereo not given): the inhibition is 30% (inactive).
The result for `O=C(N(CCc1ccccc1)Cc1ccco1)n1cc(-c2ccc(OC(F)(F)F)cc2)nn1` reads 15% (inactive); that for `O=C(N1CCCCC1Cc1ccccc1)n1cc(-c2ccc(-c3cccc(CO)c3)cc2)nn1` (stereo not given), 20% (inactive); that for `O=C(N1CCCCC1Cc1ccccc1)n1ncc(-c2ccc(OC(F)(F)F)cc2)n1` (stereo not given), 10% (inactive).
As for `O=C(N1CCCCC1Cc1ccccc1)n1cc(-c2ccc(OC(F)(F)F)cc2)nn1` (stereo not given), the inhibition was 50%.
The same measure for `CC(C)(C)OC(=O)NCCCCCN(CCc1ccccc1)C(=O)n1cc(-c2ccc(OC(F)(F)F)cc2)nn1`: 0% (inactive); for `O=C(c1ccc(-c2ccc(-c3cn(C(=O)N4CCCCC4Cc4ccccc4)nn3)cc2)cc1)N1CCCCC1` (stereo not given): 20% (inactive); for `COc1ccccc1-c1ccc(-c2cn(C(=O)N3CCCCC3Cc3ccccc3)nn2)cc1` (stereo not given): 10% (inactive).
The result for `CC(C)CN(CCc1ccccc1)C(=O)n1cc(-c2ccc(OC(F)(F)F)cc2)nn1` reads 10% (inactive).
Regarding `Cc1ccccc1-c1ccc(-c2cn(C(=O)N3CCCCC3Cc3ccccc3)nn2)cc1` (stereo not given), the inhibition is 60%.
The same measure for `O=C(N1CCCCC1Cc1ccccc1)n1cc(-c2ccc(-c3ccc4c(c3)OCO4)cc2)nn1` (stereo not given): 10% (inactive).
On to `O=C(N1CCCCC1Cc1ccccc1)n1cc(-c2ccc(-c3ccccc3C(F)(F)F)cc2)nn1` (stereo not given), for which the inhibition was 10% (inactive).
The result for `O=C(N1CCCCC1Cc1ccccc1)n1cc(-c2cccc(-c3ccccc3)c2)nn1` (stereo not given) reads 80%; that for `O=C(N1CCCCC1Cc1ccccc1)n1cc(-c2ccc(-c3ccccc3)cc2)nn1` (stereo not given), 0% (inactive); that for `O=C(N1CCCCC1Cc1ccccc1)n1cc(-c2ccc(-c3ccc(C(F)(F)F)cc3)cc2)nn1` (stereo not given), 30% (inactive).
Take `O=C(N1CCCCC1Cc1ccccc1)n1cc(-c2cc(F)cc(F)c2)nn1` (stereo not given): the inhibition was 95%.
Regarding `O=C(c1ccc(-c2cn(C(=O)N3CCCCC3Cc3ccccc3)nn2)cc1)N1CCCCC1` (stereo not given), the inhibition is 10% (inactive).
The result for `O=C(N1CCCCC1Cc1ccccc1)n1cc(-c2ccc(-c3ccccc3Cl)cc2)nn1` (stereo not given) reads 50%; that for `O=C(N1CCCCC1Cc1ccccc1)n1cc(-c2ccc(-c3ccccc3OC(F)(F)F)cc2)nn1` (stereo not given), 20% (inactive); that for `O=C(N1CCCCC1Cc1ccccc1)n1cc(-c2ccc(-c3ccc(OC(F)(F)F)cc3)cc2)nn1` (stereo not given), 20% (inactive).
